The source of these data is ChEMBL document CHEMBL4041481, “Linker-switch approach towards new ATP binding site inhibitors of DNA gyrase B” (Eur J Med Chem, 2017).

For experiment [1], the target named is T1, DNA gyrase subunit B (Escherichia coli, UniProt P0AES6). In words: Inhibition of Escherichia coli ATCC 25922 DNA gyrase B using relaxed pNO1 DNA as substrate incubated for 30 mins and measured by sybrGOLD staining based fluorescence assay.
In experiment [2] the target is DNA gyrase subunit B (Escherichia coli) (UniProt P0AES6). In words: Inhibition of Escherichia coli DNA ATCC 25922 gyrase B assessed as residual activity at 100 uM using relaxed pNO1 DNA as substrate incubated for 30 mins and measured by sybrGOLD staining based fluorescence assay. Conditions: Escherichia coli ATCC 25922; call rule not given here. In outline:
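Gyrase supercoiling with 1.5 U enzyme and 0.75 µg relaxed pNO1 plasmid. 30 min at 37 °C, stopped with pH 5.0 TF buffer. Triplex capture on immobilized biotinylated oligonucleotide, 30 min at room temperature. Residual activity at 100 µM; 1% DMSO negative control.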

The target of experiment [3] is DNA gyrase subunit B (Staphylococcus aureus, UniProt P0A0K8). In words: Inhibition of Staphylococcus aureus DNA gyrase B using relaxed pNO1 DNA as substrate incubated for 30 mins and measured by sybrGOLD staining based fluorescence assay.
Chain of DNA gyrase subunit B (Staphylococcus aureus, UniProt P0A0K8) (P0A0K8 whole entry): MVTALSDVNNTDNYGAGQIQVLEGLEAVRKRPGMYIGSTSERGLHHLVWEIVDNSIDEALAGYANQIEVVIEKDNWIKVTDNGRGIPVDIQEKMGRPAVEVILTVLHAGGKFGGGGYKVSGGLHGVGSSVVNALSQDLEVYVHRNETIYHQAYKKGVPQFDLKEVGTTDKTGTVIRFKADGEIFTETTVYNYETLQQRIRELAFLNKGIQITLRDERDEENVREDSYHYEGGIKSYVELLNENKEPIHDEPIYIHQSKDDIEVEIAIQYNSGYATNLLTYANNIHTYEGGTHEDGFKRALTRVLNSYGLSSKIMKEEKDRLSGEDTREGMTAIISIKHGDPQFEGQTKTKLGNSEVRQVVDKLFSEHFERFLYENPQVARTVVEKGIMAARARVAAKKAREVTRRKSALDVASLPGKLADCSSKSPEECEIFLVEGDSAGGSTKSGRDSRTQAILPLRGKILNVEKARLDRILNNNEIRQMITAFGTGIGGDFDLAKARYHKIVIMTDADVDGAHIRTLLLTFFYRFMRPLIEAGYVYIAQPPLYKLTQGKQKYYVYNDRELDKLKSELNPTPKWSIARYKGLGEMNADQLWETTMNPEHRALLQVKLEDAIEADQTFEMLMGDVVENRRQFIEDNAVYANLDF
Experiment [4] has as its target T1, DNA gyrase subunit B. In words: Binding affinity to Escherichia coli ATCC 25922 DNA gyrase B by surface plasmon resonance assay. In outline:
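Running buffer: 10 mM Hepes, 150 mM NaCl, 3 mM EDTA, 0.005% P20, pH 7.4, plus 1% DMSO. Injections at 30 µL/min for 90 s, 120 s dissociation. At least eight concentrations, three parallel titrations. Kd from 1:1 steady-state fit of responses 5 s before injection end.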
In general terms: SPR reads the build-up and loss of mass on a sensor chip optically.

In experiment [5] the target is DNA gyrase subunit B (Staphylococcus aureus) (UniProt P0A0K8). In words: Inhibition of Staphylococcus aureus DNA gyrase B assessed as residual activity at 100 uM using relaxed pNO1 DNA as substrate incubated for 30 mins and measured by sybrGOLD staining based fluorescence assay. In outline:
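Gyrase supercoiling with 1.5 U enzyme and 0.75 µg relaxed pNO1 plasmid. 30 min at 37 °C, stopped with pH 5.0 TF buffer. Triplex capture on immobilized biotinylated oligonucleotide, 30 min at room temperature. Washed, SybrGOLD-stained, fluorescence 485/535 nm. Residual activity at 100 µM; 1% DMSO negative control.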

The nature of experiment [6]: Inhibition of Staphylococcus aureus DNA gyrase using relaxed pBR322 DNA as substrate after 3 hrs by agarose electrophoresis.
Experiment [7] in a line: Inhibition of Escherichia coli DNA gyrase using relaxed pBR322 DNA as substrate after 3 hrs by agarose electrophoresis.

By IC50 is commonly meant the concentration that gives 50% inhibition. As a reminder, the Kd is a measure of binding affinity in units of concentration. A lower Kd goes with higher affinity.

Chain of DNA gyrase subunit B (Staphylococcus aureus) (P0A0K8 2-644 limits assumed): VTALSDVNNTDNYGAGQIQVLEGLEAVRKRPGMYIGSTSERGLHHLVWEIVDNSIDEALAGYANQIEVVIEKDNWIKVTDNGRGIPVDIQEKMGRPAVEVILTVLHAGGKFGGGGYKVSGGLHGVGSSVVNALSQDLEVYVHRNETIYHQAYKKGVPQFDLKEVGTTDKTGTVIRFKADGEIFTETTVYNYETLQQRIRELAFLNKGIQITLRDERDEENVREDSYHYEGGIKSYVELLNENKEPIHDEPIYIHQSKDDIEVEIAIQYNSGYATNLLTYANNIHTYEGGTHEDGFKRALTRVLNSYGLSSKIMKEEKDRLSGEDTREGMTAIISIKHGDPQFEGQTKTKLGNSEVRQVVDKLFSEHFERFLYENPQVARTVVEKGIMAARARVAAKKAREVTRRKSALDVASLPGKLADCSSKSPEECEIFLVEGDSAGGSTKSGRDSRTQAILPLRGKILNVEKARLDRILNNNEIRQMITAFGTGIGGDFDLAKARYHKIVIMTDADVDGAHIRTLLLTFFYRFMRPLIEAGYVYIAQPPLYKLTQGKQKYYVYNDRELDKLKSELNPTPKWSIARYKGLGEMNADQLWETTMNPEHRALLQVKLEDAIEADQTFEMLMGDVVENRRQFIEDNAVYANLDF

In the case of `Cc1[nH]c(C(=O)NC2CCN(C(=O)CCC(=O)O)CC2)c(Cl)c1Cl`, the midpoint of inhibition against DNA gyrase subunit B [1], the IC50, lay at 0.48 µM.

`O=C(O)CCC(=O)N1CCC(NC(=O)c2ccc[nH]2)CC1`: in experiment [2], the Activity was determined as 100%.

With `COC(=O)c1cccc(CN2CCC(NC(=O)c3cc(Br)c(Br)[nH]3)CC2)c1`, the Activity in experiment [2] is 100%.

Regarding `O=C(O)CC(=O)N1CCN(C(=O)c2cc(Br)c(Br)[nH]2)CC1`, the IC50 on DNA gyrase subunit B [1] was 1080 µM; against DNA gyrase subunit B [3] it was “Not Active”.

For the compound `O=C(NC1CCN(C(=O)c2ccc(O)c(O)c2)CC1)c1cc2ccccc2[nH]1`, half-maximal inhibition against DNA gyrase subunit B [1] (IC50) was put at 150 µM.

Turning to `CC(C)(C)OC(=O)N1CCC(NC(=O)c2cc3ccccc3[nH]2)CC1`, the Activity in experiment [2] worked out at 100%.

Consider `C=CCN(C(=O)c1cc(Br)c(Br)[nH]1)C1CCN(C(=O)CCC(=O)O)CC1`, for which the Activity in experiment [2] turned out to be 29%.

`O=C(O)c1ccc(C(=O)N2CCC(NC(=O)c3cc4ccccc4[nH]3)CC2)cc1`: the Activity in experiment [2] amounted to 100%.

As to `O=C(NC1CCN(C(=O)c2ccc(O)c(O)c2)CC1)c1cc(Cl)c(Cl)[nH]1`, at DNA gyrase subunit B [1], the IC50 amounted to 8.08 µM.

For the compound `COC(=O)CCC(=O)N1CCC(NC(=O)c2cc3ccccc3[nH]2)CC1`, the Activity in experiment [2] turned out to be 100%.

On to `O=C(O)CCNC(=O)[C@H]1CC[C@@H](NC(=O)c2cc(Br)c(Br)[nH]2)CC1`, for which it took 100 µM to reach half-maximal inhibition against DNA gyrase subunit B [1] (IC50).

For the compound `O=C(O)CCC(=O)N1CCC(N(Cc2ccccc2)C(=O)c2cc(Br)c(Br)[nH]2)CC1`, on DNA gyrase subunit B [1], the IC50 is 49.5 µM. At DNA gyrase subunit B [4], binding was put at a Kd of 11.2 µM.

Consider `O=C(O)CCC(=O)N1CCC(NC(=O)c2cc3ccccc3[nH]2)CC1`, for which the Activity in experiment [2] worked out at 100%.

For the compound `O=C(O)CCNC(=O)[C@H]1CC[C@H](CNC(=O)c2cc(Br)c(Br)[nH]2)CC1`, the Activity in experiment [2] was 100%.

As for `C=CCN(C(=O)c1cc(Br)c(Br)[nH]1)C1CCN(C(=O)CCC(=O)OC)CC1`, in experiment [2], the Activity was determined as 36%.

In turn, `O=C(O)CCCC(=O)N1CCC(NC(=O)c2cc(Br)c(Br)[nH]2)CC1` showed an IC50 on DNA gyrase subunit B [1] of 3.18 µM. For the same compound, in experiment [5], the Activity is 71%.

Turning to `N#Cc1ccc(C(=O)N2CCC(NC(=O)c3cc(Br)c(Br)[nH]3)CC2)cc1`, the Activity in experiment [2] was determined as 100%.

For `C=CCN(C(=O)c1cc2ccccc2[nH]1)C1CCN(C(=O)CCC(=O)O)CC1`, in experiment [2], the Activity was determined as 100%.

For `O=C(O)CCC(=O)N1CCC(NC(=O)c2cc(Br)c(Br)[nH]2)CC1`, the IC50 against DNA gyrase subunit B [1] worked out at 1.55 µM; at DNA gyrase subunit B [3] (read-out: IC50), 93.8 µM. The compound also registered a Kd at DNA gyrase subunit B [4] of 12.6 µM.

`COC(=O)CCNC(=O)[C@H]1CC[C@@H](NC(=O)c2cc(Br)c(Br)[nH]2)CC1`: in experiment [2], the Activity was found to be 100%.

As for `Nc1ncc(C(=O)N2CCN(C(=O)c3ccc[nH]3)CC2)[nH]1`, in experiment [2], the Activity worked out at 100%.

For `O=C(O)CC(=O)N1CCC(NC(=O)c2cc3ccccc3[nH]2)CC1`, the IC50 against DNA gyrase subunit B [1] amounted to 100 µM.

Regarding `O=C(O)c1ccc(C(=O)N2CCC(NC(=O)c3cc(Br)c(Br)[nH]3)CC2)cc1`, at DNA gyrase subunit B [1], the IC50 was found to be 14.9 µM. At DNA gyrase subunit B [4], this compound came in with a Kd of 256 µM. For the same compound, the Activity in experiment [5] stood at 84%.

Turning to `COC(=O)CC(=O)N1CCC(NC(=O)c2cc3ccccc3[nH]2)CC1`, the Activity in experiment [2] stood at 100%.

Consider `CO[C@@H]1[C@@H](OC(N)=O)[C@@H](O)[C@H](Oc2ccc3c(O)c(NC(=O)c4ccc(O)c(CC=C(C)C)c4)c(=O)oc3c2C)OC1(C)C` [NOVOBIOCIN], for which the IC50 in experiment [6] stood at 0.01 µM; in experiment [7] it was 0.08 µM.

Regarding `O=C(O)CC(=O)N1CCC(NC(=O)c2cc(Br)c(Br)[nH]2)CC1`, half-maximal inhibition on DNA gyrase subunit B [1] (IC50) required 10.8 µM. The Activity in experiment [5] was found to be 80%.

`O=C(NC1CCN(C(=O)c2ccc(O)c(O)c2)CC1)c1cc(Br)c(Br)[nH]1`: 2.84 µM corresponded to half-maximal inhibition against DNA gyrase subunit B [1] (IC50).

Turning to `CC(C)(C)OC(=O)N1CCC(NC(=O)c2cc(Br)c(Br)[nH]2)CC1`, the IC50 against DNA gyrase subunit B [1] was > 50 µM.

As to `COC(=O)CC(=O)N1CCN(C(=O)c2cc(Br)c(Br)[nH]2)CC1`, in experiment [2], the Activity was found to be 78%.

On DNA gyrase subunit B [1], `COC(=O)CCCC(=O)N1CCC(NC(=O)c2cc(Br)c(Br)[nH]2)CC1` came in with an IC50 of 11.2 µM.

Turning to `Nc1ncc(C(=O)N2CCN(C(=O)c3cccnc3)CC2)[nH]1`, the Activity in experiment [2] worked out at 100%.

`COC(=O)CCC(=O)N1CCC(NC(=O)c2[nH]c(C)c(Cl)c2Cl)CC1`: the IC50 against DNA gyrase subunit B [1] worked out at 20 µM.

`COC(=O)CCC(=O)N1CCC(NC(=O)c2cc(Br)c(Br)[nH]2)CC1`: the IC50 on DNA gyrase subunit B [1] was determined as 20.9 µM.

As for `COC(=O)CC(=O)N1CCC(NC(=O)c2cc(Br)c(Br)[nH]2)CC1`, on DNA gyrase subunit B [1], the IC50 came to 13.7 µM.

Turning to `C=CCN(C(=O)c1cc2ccccc2[nH]1)C1CCN(C(=O)CCC(=O)OC)CC1`, the Activity in experiment [2] is 100%.

For `COC(=O)CCC(=O)N1CCC(N(Cc2ccccc2)C(=O)c2cc3ccccc3[nH]2)CC1`, the Activity in experiment [2] turned out to be 100%.

In the case of `CCOC(=O)C(=O)N1CCC(NC(=O)c2cc(Br)c(Br)[nH]2)CC1`, the IC50 on DNA gyrase subunit B [1] is 4.35 µM. Besides, in experiment [5], the Activity amounted to 74%.

With `COC(=O)CNC(=O)[C@H]1CC[C@H](CNC(=O)c2cc(Br)c(Br)[nH]2)CC1`, the Activity in experiment [2] is 100%.

In turn, `COC(=O)c1ccc(C(=O)N2CCC(NC(=O)c3cc(Br)c(Br)[nH]3)CC2)cc1` registered an IC50 on DNA gyrase subunit B [1] of 480 µM.

Take `COC(=O)CCNC(=O)[C@H]1CC[C@H](CNC(=O)c2cc(Br)c(Br)[nH]2)CC1`: in experiment [2], the Activity is 100%.

As for `COC(=O)CNC(=O)[C@H]1CC[C@H](NC(=O)c2cc(Br)c(Br)[nH]2)CC1`, the Activity in experiment [2] came to 100%.

For `O=C(O)CNC(=O)[C@H]1CC[C@@H](NC(=O)c2cc(Br)c(Br)[nH]2)CC1`, the Activity in experiment [2] stood at 100%.

`COC(=O)c1ccc(C(=O)N2CCC(NC(=O)c3cc4ccccc4[nH]3)CC2)cc1`: the Activity in experiment [2] was found to be 88%.

Regarding `COC(=O)CNC(=O)[C@H]1CC[C@@H](NC(=O)c2cc(Br)c(Br)[nH]2)CC1`, the Activity in experiment [2] was 100%.

With `Nc1ncc(C(=O)N2CCN(C(=O)c3c[nH]c4ccccc34)CC2)[nH]1`, in experiment [2], the Activity is 100%.

For the compound `Nc1ncc(C(=O)N2CCN(Cc3ccc[nH]3)CC2)[nH]1`, the Activity in experiment [2] was 100%.

Take `COC(=O)CCC(=O)N1CCC(NC(=O)c2ccc[nH]2)CC1`: the Activity in experiment [2] is 100%.

For the compound `COC(=O)CCC(=O)N1CCC(N(Cc2ccccc2)C(=O)c2cc(Br)c(Br)[nH]2)CC1`, in experiment [2], the Activity was found to be 100%.

In the case of `O=C(O)c1ccc(CN2CCC(NC(=O)c3cc(Br)c(Br)[nH]3)CC2)cc1`, the IC50 at DNA gyrase subunit B [1] amounted to 63.1 µM. The Activity in experiment [5] is 100%.

On to `O=C(O)CCNC(=O)[C@H]1CC[C@H](NC(=O)c2cc(Br)c(Br)[nH]2)CC1`, for which the Activity in experiment [2] worked out at 100%.

Compound `O=C(O)CNC(=O)[C@H]1CC[C@H](NC(=O)c2cc(Br)c(Br)[nH]2)CC1` returned an IC50 against DNA gyrase subunit B [1] of 15.1 µM.

Consider `O=C(O)CCC(=O)N1CCC(N(Cc2ccccc2)C(=O)c2cc3ccccc3[nH]2)CC1`, for which the Activity in experiment [2] is 100%.

As for `COC(=O)c1ccc(CN2CCC(NC(=O)c3cc(Br)c(Br)[nH]3)CC2)cc1`, the Activity in experiment [2] was 100%.

For the compound `COC(=O)CCNC(=O)[C@H]1CC[C@H](NC(=O)c2cc(Br)c(Br)[nH]2)CC1`, the Activity in experiment [2] was 100%.

As to `O=C(O)c1cccc(CN2CCC(NC(=O)c3cc(Br)c(Br)[nH]3)CC2)c1`, at DNA gyrase subunit B [1], 49.5 µM corresponded to half-maximal inhibition (IC50). Also, the Kd on DNA gyrase subunit B [4] amounted to 11.2 µM. For the same compound, the Activity in experiment [5] stood at 100%.

On to `Nc1ncc(C(=O)N2CCN(C(=O)[C@@H]3CCCN3)CC2)[nH]1`, for which, in experiment [2], the Activity is 100%.

On DNA gyrase subunit B [1], `O=C(O)C(=O)N1CCC(NC(=O)c2cc(Br)c(Br)[nH]2)CC1` had a 50% inhibitory concentration (IC50) of 49.2 µM.
